Screens (PubChem)
OX1R antag-1: antagonists of human orexin 1 receptor (OX1R) | Orexin/Hypocretin receptor type 1 (Homo sapiens), O43613 | OX1R-expressing cells, FRET antagonist read-out | inhibition, % at 6.6 µM | 1.8% of 330,000 active; in the data active means inhibition mostly above about 38%, no sharp cut-off; inactive means mostly below about 40%;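 further: 0% = agonist challenge alone and 100% = reference antagonist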
OX1R antag-2: OX1R (HCRTR1) antagonists, primary screen, fluorescence, CHO/OX1R cells, Fluo-8 calcium, orexin A; 0.43% of 330,000 active; Fluo-8 calcium fluorescence; Orexin/Hypocretin receptor type 1 (Homo sapiens), O43613; AID 434989, 2010; inhibition, % at 5 µM;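 active means inhibition above its plate's threshold, mean inhibition of all tested compounds on the plate plus 3 SD, cut at about 37% in these data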;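 further: 0% = orexin A challenge wells and 100% = SB-334867-A antagonist wells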
TAAR1 antagonist: human TAAR1 antagonists, primary screen, Fluo-8 calcium fluorescence, CHO RD-HGA16 cells; antagonist; inhibition, % at 3 µM; 1.5% of 360,000 active;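 active means inhibition above a per-plate cutoff, the mean inhibition of test compounds on that plate plus 3 SD, cut at about 49% in these data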;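 further: 0% = DMSO plus EC80 beta-PEA response and 100% = DMSO alone without agonist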
Target sequence (Q96RJ0 whole entry, looked up): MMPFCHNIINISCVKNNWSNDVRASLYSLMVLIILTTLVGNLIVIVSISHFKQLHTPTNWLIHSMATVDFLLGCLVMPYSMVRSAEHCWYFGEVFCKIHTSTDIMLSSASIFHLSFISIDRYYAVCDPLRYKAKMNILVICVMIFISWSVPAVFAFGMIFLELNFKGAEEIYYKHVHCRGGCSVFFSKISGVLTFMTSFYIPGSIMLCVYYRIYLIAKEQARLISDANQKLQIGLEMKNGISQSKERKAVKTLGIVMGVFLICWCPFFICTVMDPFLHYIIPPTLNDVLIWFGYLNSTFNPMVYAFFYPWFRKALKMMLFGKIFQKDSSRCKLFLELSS
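Test system: CHO RD-HGA16 cells bearing hTAAR1 | Reagent: β-PEA, EC80 | Compound dosing: 3 µM, single point | Schedule: Dye loading 75 min at 37 °C, then 30 min room temperature | Signal: Calcium fluorescence with Fluo-8 | Evaluation: Percent inhibition of PEA-evoked calcium signal, max/basal emission ratio | Control set: DMSO-only wells and EC80 β-PEA-stimulated wells | Repeats: Singlicate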
TAAR1 ag: human TAAR1 agonists, primary screen, Fluo-8 calcium fluorescence, CHO RD-HGA16 cells. Trace amine-associated receptor 1 (Homo sapiens), Q96RJ0. vehicle wells 0%, saturating PEA agonist 100%. activation, % at 3 µM. 0.99% of 360,000 active;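 active means activation above the mean activation of all test compounds in the run plus 3 SD, cut at about 38% in these data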
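Test system: RD-HGA16 (CHO) cells co-expressing Gα16 and hTAAR1 | Doses: Single dose, 3 µM | Schedule: 17-24 h seeding, 75 min 37 °C dye, 30 min RT | Evaluation: % activation from peak over basal fluorescence ratio, DMSO-to-PEA scaled | Technique: Kinetic Fluo-8 calcium fluorescence | Benchmarks: Low control DMSO, high control PEA (EC100)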
CHO parental Ca: ATP-evoked calcium signal inhibitors, parental CHO, primary screen, counter-screen for OX1R antagonist project, cell-based, fluorescence, Fluo-8 calcium dye; inhibition, % at 5.6 µM; parental CHO-K1, ATP-induced calcium, Fluo-8 fluorescence; 0.63% of 330,000 active; AID 463079, 2010;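 active means inhibition above that plate's mean sample inhibition plus 3 SD, cut at about 26% in these data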;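 further: 0% = ATP-challenged DMSO wells and 100% = DMSO wells without ATP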
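Material: Parental CHO cells | Reagent: ATP | Compound dosing: Single nominal dose of 5.6 µM per compound | Detection: Intracellular calcium via Fluo-8 no-wash fluorescent dye | Read-out: % inhibition of ATP-induced calcium mobilization | Benchmarks: Low control ATP plus DMSO, high control DMSO only | Replicates: Singlicate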
NTR1 agonist: agonists of human NTR1, primary screen, imaging, U2OS cells, beta-arrestin-GFP, high content; Neurotensin receptor type 1 (Homo sapiens), P30989; activation, % at 20 µM; NTR1-U2OS beta-arrestin-GFP spot imaging, agonist mode; 0.17% of 330,000 active; AID 493036, 2011;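 active means activation at or above 40% of the spot to cytoplasm intensity ratio, with at least 20 cells analyzed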;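 further: 0% = DMSO without peptide and 100% = 100 nM NTR1 peptide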
TAAR1 nonsel count: nonselective antagonists in TAAR1 counter-screen cells, counter-screen for hTAAR1 antagonist project, cell-based, fluorescence, calcium; counterscreen cell line, antagonist mode; 77% of 2,400 active; shares compounds with TAAR1 antagonist; inhibition, % at 3 µM; AID 651780, 2012; in the data active means inhibition above about 22%;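 further: CHO-Ga16 host cells stimulated with ATP at an EC80 level; 0% = agonist EC80 plus vehicle and 100% = vehicle without agonist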
TAAR1 antag conf: human TAAR1 antagonists, retest of hits, confirmation, cell-based, fluorescence; inhibition, % at 3 µM; shares compounds with TAAR1 antagonist; AID 651785, 2012; TAAR1-expressing cells, fluorescence antagonist read-out; 40% of 2,400 active; in the data active means inhibition above about 49%;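 further: CHO-Ga16 host cells challenged with agonist PEA near its EC80; 0% = agonist at EC80 plus vehicle and 100% = vehicle with no agonist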
Ga16 nonsel ag: calcium activation in Ga16-expressing cells, counter-screen for TAAR1 antagonist project, cell-based, fluorescence; activation, % at 3 µM; 18% of 2,400 active; agonist counterscreen; shares compounds with TAAR1 antagonist; in the data active means activation above about 12%;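 further: 0% = vehicle wells and 100% = saturating stimulus response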
TAAR1 ag counter: TAAR1 activation by candidate antagonists – cell-based, fluorescence, counter-screen for TAAR1 antagonist project; shares compounds with TAAR1 antagonist; 2% of 2,400 active; activation, % at 3 µM; AID 651955, 2012; hTAAR1 cell line, agonist mode; in the data active means activation above about 37%;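 further: CHO cells stably expressing TAAR1 with calcium dye readout; 0% = DMSO vehicle and 100% = full agonist response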
The depositor's hits bear a star; . = not tested or not shown. An excerpt weighted towards active compounds, which were near 4% of everything screened.

SMILES | OX1R antag-1 | OX1R antag-2 | TAAR1 antagonist | TAAR1 ag | CHO parental Ca | NTR1 agonist | TAAR1 nonsel count | TAAR1 antag conf | Ga16 nonsel ag | TAAR1 ag counter
CCOC(=O)C(Cc1ccc(NC(C)=O)cc1)N1C(=O)c2ccccc2C1=O (stereo unspecified) | 3.3 | -14.7 | 57.8* | 14.2 | -11.5 | -1.8 | 23.9* | 45.7 | 9.3 | 7.8
CCc1ccc(O)c(N=Cc2cccc(C)c2O)c1 | 15.8 | -20.1 | -12.2 | 2.9 | -8.6 | -1.2 | . | . | . | .
COc1cc(Nc2ccccn2)cc(C(=O)Nc2cccc(C(F)(F)F)c2)c1 | 13.0 | -19.8 | 53.7* | 6.9 | -5.7 | 30.3 | 34.5* | 45.8 | 6.8 | 2.4
O=C(N=C1SC2CS(=O)(=O)CC2N1c1cccc(Cl)c1Cl)C1CC1 (stereo unspecified) | 10.6 | -16.4 | -11.8 | 3.1 | -27.0 | 0.6 | . | . | . | .
O=C(CSC1=NS(=O)(=O)c2ccccc2N1)Nc1nccs1 | 25.8 | 1.4 | -23.3 | 2.7 | 0.5 | -0.9 | . | . | . | .
CCC(C)c1ccc(NC(=O)COc2c(F)c(F)c(C(F)(F)F)c(F)c2F)cc1 (stereo unspecified) | 10.7 | -32.2 | 50.8* | 0.6 | -1.1 | 1.3 | 14.2 | 16.6 | 1.1 | 2.1
CC1C(=O)N(Cc2cn(CCC3OCCO3)nn2)CCS(=O)(=O)N1Cc1ccc(-c2ccc(Cl)c(Cl)c2)cc1 (stereo unspecified) | . | . | 75.2* | 19.7 | . | . | 37.9* | 41.2 | 14.8* | 8.7
COc1ccccc1N1CCN(C(=O)c2ccc(Br)o2)CC1 | 7.6 | -8.4 | 101.4* | -3.2 | 3.8 | 0.5 | 9.5 | 15.2 | 11.4 | 15.4
CCCOc1ccccc1OCC(=O)Nc1ccc(S(=O)(=O)N2CCCC2)cc1 | 5.3 | -22.7 | 64.7* | 4.2 | -20.7 | 1.4 | 19.7 | 41.8 | 7.4 | 13.2
c1ccc(CCNCC2COc3ccccc3O2)cc1 (stereo unspecified) | 5.8 | -18.8 | 4.3 | 16.0 | -19.0 | -1.2 | . | . | . | .
CC(=O)Cc1nsc(NC(=O)c2oc(-c3ccccc3Cl)cc2C)n1 | 17.6 | -11.5 | -7.0 | 1.4 | -16.4 | -3.3 | . | . | . | .
COc1ccccc1NC(=O)Nc1nc(CC(=O)Nc2ccc(F)cc2)cs1 | 22.8 | -18.8 | 51.9* | 21.5 | -16.1 | 2.9 | 21.8* | 35.6 | 9.3 | 14.3
COC(=O)c1c(-c2ccc(OC)cc2)c2c(c3c4cc(OC)ccc4n(C(=O)c4ccccc4)c13)C(=O)N(C)C2 | . | . | 23.9 | 1.5 | . | . | . | . | . | .
CCOC(=O)C1CCN(C(=O)c2ccc3c(c2)S(=O)(=O)c2ccccc2C3=O)CC1 | 31.8 | -41.9 | 0.6 | -0.9 | -30.1 | 0.7 | . | . | . | .
O=C(Nc1cccc(S(=O)(=O)N2CCCCCC2)c1)c1cncc(Br)c1 | 9.4 | -35.4 | 61.0* | 9.9 | -22.2 | 1.7 | 37.4* | 53.0* | 10.5 | 14.5
CC(C)[C@@H](C)/C=C/[C@@H](C)[C@H]1CC[C@@H]2[C@]1(C)CCC1[C@]23C=C[C@]2(C[C@@H](O)CC[C@]12C)N(c1ccc(Br)cn1)O3 (stereo partly specified) | . | . | -20.4 | 0.1 | . | . | . | . | . | .
Oc1ccc(/C=N/Nc2nc(-c3cccnc3)nc3ccccc23)c(O)c1 | 6.1 | -14.0 | 80.9* | 14.6 | -14.0 | 2.1 | 23.1* | 44.3 | 7.6 | 9.7
CC1(C)CC(C(CCN(Cc2ccccc2)C(=O)c2ccco2)c2ccc(F)cc2)CCO1 (stereo unspecified) | 8.2 | -2.9 | 73.0* | 4.5 | -10.5 | . | 40.9* | 54.2* | 5.5 | 0.4
CCc1cc2ccc(C)c(C)c2nc1SCC(=O)NNC(=O)c1ccco1 | 27.6 | -29.7 | 9.8 | -3.7 | -14.6 | 2.3 | . | . | . | .
